Among the data in ChEMBL document CHEMBL4513216, “Probing the Open Global Health Chemical Diversity Library for Multistage-Active Starting Points for Next-Generation Antimalarials” (ACS Infect Dis, 2020) are cytotoxicity values, retold here.

The nature of the data set: Toxicity liver stage against HepG2, at 10uM. The format is cell-based. More on the design: test concentration 10 uM, cell line HepG2-A16-CD81EGFP. The conditions noted are these: human, HepG2-A16-CD81EGFP cells; read-out: INHIBITION
The essentials: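 Uninfected HepG2-A16-CD81EGFP cells, 3 × 10^3 per well, 1536-well, plated on prespotted compound at 10 μM final, parasite-free screening media added to match infected plates; puromycin 10 μM positive, DMSO 0.5% negative; run in parallel with 48 h PbLuc assay at 37 °C, 5% CO2; viability by CellTiter-Glo luminescence, normalized to controls.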
Turning to `CCCN(C(=O)c1cc2c([nH]c1=O)CCCC2=O)C1CCCCC1`, the cytotoxicity at 10 µM was -0.708%.
In the case of `O=C(Cn1ccc2ccc(Br)cc21)NCc1ccc(C(=O)O)cc1`, the cytotoxicity at 10 µM is 6.46%.
With `O=c1[nH]c2ccccc2c2c1CCO2`, the cytotoxicity at 10 µM was 6.9%.
Take `CNC(=O)COC(=O)c1ccn(-c2ccc(Cl)c(Cl)c2)n1`: the cytotoxicity at 10 µM worked out at 20.9%.
For `Cc1cnn(CC2CCCN2Cc2noc(C)n2)c1` (stereo unspecified) the value was 0.742%; for `CC(c1cccc(S(N)(=O)=O)c1)N(C)CCCOc1ccccc1` (stereo unspecified), -1.99%.
`CS(=O)(=O)N1CCCC12CCCN(S(=O)(=O)c1ccc(F)cc1)C2` (stereo unspecified): the cytotoxicity at 10 µM was determined as 0.442%.
For `O=C(NCc1cccnc1)NCC(O)c1ccccc1C(F)(F)F` (stereo unspecified) the value was 1.5%; for `Cc1ccc2c(n1)N(CCn1cccn1)CCN(C(=O)NC(C)C)C2`, 13.3%; for `CC(C)[C@@H]1CN(C(=O)CN(C)Cc2ccc(F)cc2)C[C@H]1C(=O)O`, 1.74%.
On to `CN1CCN(CC2CC2)C(=O)c2cnc(N3CCCC3)nc21`, for which the cytotoxicity at 10 µM was 5.08%.
Then `C[C@@H]1C[C@@H]2CCN(Cc3ccccn3)C[C@H]2O1`, with -75.9%.
Take `c1ccc(CN2CCc3ncnc(N4CCCC4)c3CC2)nc1`: the cytotoxicity at 10 µM is -8.35%.
Turning to `CC(C)CN1C(=O)C2(CCN(Cc3ccoc3)C2)c2ccccc21` (stereo unspecified), the cytotoxicity at 10 µM was 4.82%.
Then `CCS(=O)(=O)N1CCc2cc(C(=O)NC)c(NCC3CC3)nc2CC1`, with 1.88%; and `O=C(c1ccc2c(c1)CCO2)N1CCN(c2cnccn2)CC1`, with -14.4%.
Consider `CCOC1CCCN(C(=O)c2sccc2-n2cnnn2)C1` (stereo unspecified), for which the cytotoxicity at 10 µM is 4.39%.
For `O=S(=O)(NC1=NCN(CCc2ccccc2)CN1)c1ccc(F)cc1`, the cytotoxicity at 10 µM was 3.47%.
`CC(C)Cc1noc(CN(C)C2CCCC2)n1`: the cytotoxicity at 10 µM was determined as 0.274%.
With `Cc1nc(-c2ccc(S(=O)(=O)N3CCC4(CC3)OCCO4)cc2)co1`, the cytotoxicity at 10 µM turned out to be 1.69%.
For the compound `CO[C@H]1CO[C@@]2(CCCN(C(=O)N(C)C)C2)C1`, the cytotoxicity at 10 µM is -97.4%.
As for `c1ncc2c(n1)CN(c1ncnc3[nH]ccc13)CC2`, the cytotoxicity at 10 µM was -4.28%.
Consider `CC(NC1(CNC(=O)CC2CCCC2)CCOCC1)c1ccccc1` (stereo unspecified), for which the cytotoxicity at 10 µM was -1.67%.
With `CC1(C)CN=C(N2CCN(CC3CCOC3)CC2)S1` (stereo unspecified), the cytotoxicity at 10 µM worked out at 11.7%.
As for `CC(C)(C)c1nc(CN2CCCC(c3noc(C4CC4)n3)C2)no1` (stereo unspecified), the cytotoxicity at 10 µM is -14.4%.
For `c1ccc(-c2noc(CN3CCc4cncnc4C3)n2)nc1` the value was -2.97%.
As for `Cc1nc(C(=O)N(C)CC2CC2)nn1-c1ccccc1C(C)C`, the cytotoxicity at 10 µM turned out to be 5.38%.
Take `CCn1cc(NC(=O)NCC(C)N2CCCC2)cn1` (stereo unspecified): the cytotoxicity at 10 µM is -9.89%.
With `CC(=O)N1Cc2ccccc2OC2(CCN(C(=O)C3CC3)CC2)C1`, the cytotoxicity at 10 µM was 9.91%.
With `COc1ccc(COCC(O)CNC(=O)c2cc(C)no2)cc1` (stereo unspecified), the cytotoxicity at 10 µM was determined as 0.742%.
Then `CCCS(=O)(=O)c1ncc(CN2CCC(CO)CC2)n1CC1CCCO1` (stereo unspecified), with 7%; and `COc1ccc(CN2CC[C@H]3CO[C@H](CNC(=O)N(C)C)[C@H]3C2)cc1`, with 1.07%; and `CS(=O)(=O)N1CCOCC2(CN(Cc3ccsc3)CCO2)C1` (stereo unspecified), with -11.7%.
Regarding `COC1COC2(CCN(C(=O)c3ncccn3)CC2)C1` (stereo unspecified), the cytotoxicity at 10 µM amounted to 6.07%.
For `Cc1cc(C)n(-c2ccccc2NC(=O)NCCCN(C)S(C)(=O)=O)n1` the value was -4.01%.
Turning to `O=C(Cc1ccsc1)N1CCN(CC2CC2)c2ncccc2C1`, the cytotoxicity at 10 µM is -101%.
`CCOC(=O)N1CCN(c2nc(CCN)nc3sc(C)c(C)c23)CC1`: the cytotoxicity at 10 µM was -43.4%.
In the case of `Cn1cc(N2C[C@@H]3CN(S(=O)(=O)C4CC4)C[C@@H]3C2=O)cn1`, the cytotoxicity at 10 µM is 1.86%.
For `COC(=O)C1CN(Cc2cc(F)ccc2Br)CCO1` (stereo unspecified) the value was -5.51%.
Then `CCCN1CCN(C(=O)c2cc3ccccc3cn2)[C@H]2CS(=O)(=O)C[C@H]21`, with 1.1%; and `Cc1ccc(C(C(=O)N2CCC(Cc3noc(C)n3)CC2)N(C)C)cc1` (stereo unspecified), with -5.37%.
For `Nc1nc(N)c2c(n1)OC1(CCCN(Cc3nccs3)CC1)C2` (stereo unspecified), the cytotoxicity at 10 µM is -2.25%.
In the case of `COc1ccc(CCC(=O)N2CCCCC2Cn2cccn2)cc1F` (stereo unspecified), the cytotoxicity at 10 µM is -8.7%.
In the case of `CNC(=O)c1cccc(CC2COCCN(Cc3ccsc3)C2)n1` (stereo unspecified), the cytotoxicity at 10 µM was -0.257%.
In the case of `CC(=O)N1CC[C@H]2CC(=O)N(C3CCCCC3)CC[C@H]2C1`, the cytotoxicity at 10 µM is 0.325%.
With `CNC(=O)[C@H]1C[C@@H]2CN(C(=O)c3cccnc3)C[C@@H]2N1S(C)(=O)=O`, the cytotoxicity at 10 µM was -4.12%.
With `CN(C)CCCNc1ncnc2cccc(F)c12`, the cytotoxicity at 10 µM is 9.66%.
Take `O=c1ccc(-n2ccnc2)nn1CCNS(=O)(=O)c1ccc(Cl)s1`: the cytotoxicity at 10 µM was -1.36%.
As for `CN1CCN(Cc2cnc3n2CCN(Cc2cccs2)C3)CC1`, the cytotoxicity at 10 µM is -3.24%.
Take `CC(=O)NCC(=O)N1CCc2nc(-c3ccccc3)nc(C)c2CC1`: the cytotoxicity at 10 µM was -2.54%.
On to `CC(C)n1cnnc1CNC(=O)CCCOc1ccccc1Cl`, for which the cytotoxicity at 10 µM is -3.51%.
For `Cc1cc(C)nc(Nc2cc(C3CCCN(C)C3)nc(C)n2)n1` (stereo unspecified) the value was -5.12%; for `Fc1ccc(CN2CCCC2c2cncc(-n3ccnc3)n2)cc1` (stereo unspecified), 5.82%.
As for `CN1CCCN(CCCNC2CCc3cc4c(cc32)OCCO4)CC1` (stereo unspecified), the cytotoxicity at 10 µM was -3.68%.
In the case of `CCOc1ncccc1C(=O)N1CCCC(c2nccn2CCOC)C1` (stereo unspecified), the cytotoxicity at 10 µM is -9.12%.
For `CC(C)CS(=O)(=O)N1C[C@@H]2C[C@H](C(=O)NCc3ccccc3)[C@H](C1)O2` the value was 8.24%; for `Cn1c(=O)[nH]c(=O)n2c(CC(=O)NCc3ccccc3)cnc12`, 7.77%.
For `CC(NC(=O)COc1ccccc1I)C1CC1` (stereo unspecified), the cytotoxicity at 10 µM came out at 2.72%.
On to `O=C(c1ccoc1)N1CCC(NCc2ccccc2-n2ccnc2)CC1`, for which the cytotoxicity at 10 µM stood at 5.89%.
For the compound `CN(CCc1ccccn1)c1cnn(C)c(=O)c1Br`, the cytotoxicity at 10 µM was -5.03%.
For `CNC(=O)c1cccnc1NCc1ccc(-n2cccn2)cc1`, the cytotoxicity at 10 µM stood at 14.1%.
In the case of `CC(C)c1ccc(O)c(C(=O)N2CCN(Cc3cscn3)CC2)c1`, the cytotoxicity at 10 µM is -3.24%.
In the case of `CC(C)N(C)CC(=O)NCCc1nc(C(F)(F)F)cs1`, the cytotoxicity at 10 µM is 5.07%.
Then `Cc1nccn1C1CCCN(C(=O)c2cnc[nH]2)C1` (stereo unspecified), with -5.43%; and `Cc1ccc(C(=O)NCC(O)c2ccc(Cl)s2)c(=O)[nH]1` (stereo unspecified), with -20.7%; and `CCCN1CCc2nc(N3CCOCC3)nc(NC(C)C)c2C1`, with -111%.
As for `CCCSc1nc(N)c(NC(=O)c2ccc(OC)c(OC)c2)c(=O)[nH]1`, the cytotoxicity at 10 µM was -8.7%.
For `Cc1nc(S(=O)(=O)N2CCc3[nH]nc(CCC(C)C)c3C2)cn1C`, the cytotoxicity at 10 µM worked out at 10.2%.
Consider `COc1ccc2nc(C)c(C(=O)NCCN3CCS(=O)(=O)CC3)cc2c1`, for which the cytotoxicity at 10 µM was -15.2%.
For `CC(=O)Nc1ccc(SCC(O)COCc2ccccc2)cc1` (stereo unspecified) the value was 1.87%.
With `CNC(=O)c1ccc(NC(=O)NC(C)c2cc(C)oc2C)cc1` (stereo unspecified), the cytotoxicity at 10 µM was -12.8%.
Consider `COCCN(C)C[C@H]1CC[C@@H](Cc2ccc3c(cnn3C)c2)O1`, for which the cytotoxicity at 10 µM amounted to 0.255%.
In the case of `CN(CCn1cccn1)S(=O)(=O)c1cccc(Cl)c1C#N`, the cytotoxicity at 10 µM is 3.45%.
Then `OC(COCc1ccccc1F)CN1CCc2c(ncn2C2CC2)C1` (stereo unspecified), with 2.86%.
Take `Cc1nc(CNC(=O)C(C)Oc2ccccc2F)no1` (stereo unspecified): the cytotoxicity at 10 µM turned out to be 5.43%.
With `NC(=O)CN1CCC(NC(=O)COCCOc2ccccc2)CC1`, the cytotoxicity at 10 µM was -9.46%.
Consider `CNC(=O)[C@H]1CO[C@H]2CCN(c3ncc(F)cn3)C[C@H]2C1`, for which the cytotoxicity at 10 µM was -0.0253%.
Then `Cc1cccnc1CN1CCOC(Cc2cccc3ccccc23)C1` (stereo unspecified), with -2.43%; and `O=C(Cc1cn2ccccc2n1)N1CCCC(n2ccnc2)C1` (stereo unspecified), with -22.4%.
Turning to `O=C(CSc1nccc(-c2ccc3c(c2)OCO3)n1)N1CCOCC1`, the cytotoxicity at 10 µM is -8.3%.
Take `Cc1cc(C)n(CCC(=O)N2CCC(c3nc(C)no3)CC2)n1`: the cytotoxicity at 10 µM worked out at 23.3%.
Consider `Cc1n[nH]c(C2CN(CCCOc3cccc(Cl)c3)CCO2)n1` (stereo unspecified), for which the cytotoxicity at 10 µM was -5.57%.
As to `CN(CCS(=O)(=O)c1cc(Cl)ccc1Cl)CC(N)=O`, the cytotoxicity at 10 µM turned out to be 4.65%.
Regarding `CN(C(=O)c1ccccc1NCC(=O)O)C(C1CC1)C1CC1`, the cytotoxicity at 10 µM worked out at 1.73%.
With `O=C(CCC(=O)N1CCC(c2noc3cc(F)ccc23)CC1)NC1CC1`, the cytotoxicity at 10 µM amounted to 5.09%.
Regarding `CC(C)(C)c1cn2nc(N3CCCC(Cn4cncn4)C3)sc2n1` (stereo unspecified), the cytotoxicity at 10 µM is -9.32%.
`Cc1noc([C@@H]2C[C@H](NS(=O)(=O)Cc3ccccc3)CN2C)n1`: the cytotoxicity at 10 µM is 4.5%.
For `CCn1cc(C(=O)N2CCCC(c3nccs3)C2)cn1` (stereo unspecified) the value was -4.19%; for `Cc1cn2c(n1)C(CNCc1cnn3ccccc13)CCC2` (stereo unspecified), 1.78%; for `CCN1CCNC(=O)C12CCN(C(=O)c1ccccn1)CC2`, -0.514%.
For `COc1cccc(-c2n[nH]cc2CNC2CCCN(C)C2)c1` (stereo unspecified) the value was -8.86%.
Then `Cn1cnc2c1CCN(CC(=O)NC1CCCCNC1=O)C2` (stereo unspecified), with -5.97%.
Turning to `O=C1CO[C@H]2CN(C3CCOCC3)C[C@H]2N1Cc1ccc(F)cc1`, the cytotoxicity at 10 µM was -6.35%.
Regarding `Cc1nc(C(=O)N2CCCC2c2cncc(CN3CCCC3)n2)co1` (stereo unspecified), the cytotoxicity at 10 µM was found to be 8.99%.
As to `CN(CC(O)C(F)(F)F)C(=O)Nc1cccc(N2CCCC2)c1` (stereo unspecified), the cytotoxicity at 10 µM was found to be 5.48%.
For `Cc1ccn(-c2ccccc2NCc2ccccn2)n1` the value was -9.99%.
